Measured values from BindingDB's records for doi:10.1021/jm980495r (Institute of Mutagenesis and Differentiation, 1999).

Tests used:
[1] = biological target: T1, B1 bradykinin receptor (Rattus norvegicus, UniProt P97583); assay: Antagonistic activity against Bradykinin receptor B1 of rat ileum longitudinal smooth muscle.
T1 sequence (P97583 whole entry): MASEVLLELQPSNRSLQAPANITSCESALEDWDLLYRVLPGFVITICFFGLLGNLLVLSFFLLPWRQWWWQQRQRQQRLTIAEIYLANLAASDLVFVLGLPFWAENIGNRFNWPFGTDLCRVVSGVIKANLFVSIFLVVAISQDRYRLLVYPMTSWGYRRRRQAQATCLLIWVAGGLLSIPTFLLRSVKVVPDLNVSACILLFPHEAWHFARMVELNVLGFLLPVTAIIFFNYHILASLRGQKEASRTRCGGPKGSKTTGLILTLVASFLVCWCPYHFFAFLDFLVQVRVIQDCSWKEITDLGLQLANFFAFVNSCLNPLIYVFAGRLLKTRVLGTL
Procedure, shortened: (§1)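 Rat ileum longitudinal muscle-myenteric plexus strips in oxygenated (95% O2/5% CO2) Krebs with indomethacin, guanethidine (3 μM each), chlorpheniramine, atropine (1 μM each). Cumulative desArg9-BK curves with thiorphan, bestatin, captopril (1 μM each); antagonist given 15 min before repeat curve at 1–10 μM. Contraction read-out; pA2 (dose ratio 2), mean ± SE of 4–15 experiments.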

[2] = biological target: T2, B2 bradykinin receptor (Cavia porcellus, UniProt O70526); assay: Antagonistic activity against Bradykinin receptor B2 of guinea pig ileum longitudinal smooth muscle.
T2 sequence (O70526 whole entry): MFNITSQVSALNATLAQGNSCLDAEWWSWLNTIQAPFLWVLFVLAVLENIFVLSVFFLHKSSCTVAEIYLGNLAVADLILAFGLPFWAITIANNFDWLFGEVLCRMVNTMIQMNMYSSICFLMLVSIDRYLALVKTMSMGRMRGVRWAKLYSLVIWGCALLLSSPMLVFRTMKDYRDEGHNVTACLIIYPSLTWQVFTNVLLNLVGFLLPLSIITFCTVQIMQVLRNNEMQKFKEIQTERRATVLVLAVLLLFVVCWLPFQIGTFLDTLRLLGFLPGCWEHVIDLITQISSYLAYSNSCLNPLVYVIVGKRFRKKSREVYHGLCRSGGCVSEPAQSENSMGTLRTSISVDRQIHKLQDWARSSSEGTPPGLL
Procedure, shortened: as §1, with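 “Guinea pig” for “Rat”, “BK” for “desArg9-BK”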

Kd [1] [nM]	Kd [2] [nM]	Structure (SMILES)
19.9	6.31	N=C(N)NCCC[C@@H](N)C(=O)N[C@@H](CCCNC(=N)N)C(=O)N1CCC[C@H]1C(=O)N1CC(O)C[C@H]1C(=O)NCC(=O)N[C@H](C(=O)N[C@@H](CO)C(=O)N[C@@H](C(=O)N1C(C(=O)N[C@H](CCCNC(=N)N)C(=O)O)C[C@@H]2CCCC[C@@H]21)C1Cc2ccccc2C1)C1Cc2ccccc2C1 (some centres undefined) [B-9430]
7.94	3160	N=C(N)NCCC[C@H](NC(=O)[C@H](CCCCN)NC(=O)[C@@H](N)CCCCN)C(=O)N1CCC[C@H]1C(=O)N1CC(O)C[C@H]1C(=O)NCC(=O)N[C@H](C(=O)N[C@@H](CO)C(=O)N[C@@H](C(=O)N1C(C(=O)O)C[C@@H]2CCCC[C@@H]21)C1Cc2ccccc2C1)C1Cc2ccccc2C1 (some centres undefined) [B-9858]
